Results from ChEMBL document CHEMBL1140700, “Substituted pyrazoles as hepatoselective HMG-CoA reductase inhibitors: discovery of (3R,5R)-7-[2-(4-fluoro-phenyl)-4-isopropyl-5-(4-methyl-benzylcarbamoyl)-2H-pyrazol-3-yl]-3,5-dihydroxyheptanoic acid (PF-3052334) as a candidate for the treatment of hypercholesterolemia” (J Med Chem, 2008).

What was measured:
[1] = biological target: T1, 3-hydroxy-3-methylglutaryl-coenzyme A reductase (Rattus norvegicus, UniProt P51639); assay: Inhibition of HMG-CoA reductase in Sprague-Dawley rat liver microsomes; parameters: species or system Microsome
T1 sequence (P51639 whole entry): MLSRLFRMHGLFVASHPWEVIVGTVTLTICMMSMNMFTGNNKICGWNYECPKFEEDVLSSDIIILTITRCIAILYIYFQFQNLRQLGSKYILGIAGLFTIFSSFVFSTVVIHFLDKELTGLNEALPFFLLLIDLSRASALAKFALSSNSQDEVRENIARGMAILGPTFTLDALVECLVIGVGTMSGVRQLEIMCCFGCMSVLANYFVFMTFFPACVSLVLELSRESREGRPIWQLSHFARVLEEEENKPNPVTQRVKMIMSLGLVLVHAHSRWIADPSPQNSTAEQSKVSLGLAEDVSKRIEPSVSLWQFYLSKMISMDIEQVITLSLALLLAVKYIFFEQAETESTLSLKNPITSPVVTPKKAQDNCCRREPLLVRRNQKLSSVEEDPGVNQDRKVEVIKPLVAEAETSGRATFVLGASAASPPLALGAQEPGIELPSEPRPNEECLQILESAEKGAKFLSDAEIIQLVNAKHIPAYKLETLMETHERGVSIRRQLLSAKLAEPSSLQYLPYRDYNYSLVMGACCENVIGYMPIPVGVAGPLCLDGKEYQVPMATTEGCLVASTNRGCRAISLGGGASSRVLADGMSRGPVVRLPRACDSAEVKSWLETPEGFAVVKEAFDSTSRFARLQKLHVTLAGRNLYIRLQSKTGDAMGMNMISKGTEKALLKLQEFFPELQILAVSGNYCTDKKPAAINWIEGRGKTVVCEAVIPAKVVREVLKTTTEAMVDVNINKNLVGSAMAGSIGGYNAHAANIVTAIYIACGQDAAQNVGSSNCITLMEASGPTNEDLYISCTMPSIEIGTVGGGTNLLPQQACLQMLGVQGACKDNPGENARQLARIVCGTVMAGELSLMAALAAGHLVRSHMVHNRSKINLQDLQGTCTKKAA
Outline: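 Rat liver microsomes (35 µg/mL) in 100 mM NaH2PO4, 10 mM imidazole, 10 mM EDTA, preincubated with compound in DMSO 0.5 h on ice; 14C-HMG-CoA (0.024 µCi) with 15 mM NADPH and 25 mM DTT added, 0.75 h at 37 °C. Stopped with HCl, lactonized to mevalonolactone, anion-exchange resin separation, scintillation counting; IC50 by curve fit.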

Hepatocyte [2] = assay: Inhibition of cholesterol synthesis in rat hepatocytes; type: functional, cell-based
Outline: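 Frozen rat hepatocytes on collagen-coated wells, 10^5 cells/well, grown 24 h in DMEM/10% FBS/10 mM HEPES. Compound preincubation 4 h, then 1 µCi/mL 14C acetic acid for 4 h more.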

L6 = assay: Inhibition of cholesterol synthesis in rat L6 cells; type: functional, cell-based
Syrian golden hamster [3] = assay: Inhibition of cholesterol synthesis in Goldern Syrian hamster blood at 10 mg/kg, po after 2 to 4 hrs relative to control; type: functional; conditions: Mesocricetus auratus, read-out: Inhibition
Outline: (§1)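 Hamsters on chow with 2.5% cholestyramine from 3 days prior; oral gavage of vehicle or compound (10 mpk), n = 8/group. At 2 h (2–4 h arm) or 4 h (4–6 h arm) postdose, i.p. 80 µCi 14C sodium acetate in 0.9% NaCl; euthanized 2 h later, cardiac blood, plasma saponified and extracted, 14C cholesterol counted; % change vs untreated controls.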

Cavia porcellus [4] = assay: Reduction of LDL level in chow fed Hartley guinea pig serum at 20 mg/kg/day, po for 7 days relative to rosuvastatin; type: functional, Hartely; parameters: scale not given: the % may be the effect or the level left
Outline: (§2)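 Male Hartley guinea pigs (300–500 g) on chow diet 5025, acclimated ≥1 week; vehicle or compound suspension by daily oral gavage at 10 or 20 mpk (n = 8/group) for 7 days; sacrificed 2 h after final dose; LDL cholesterol as mean % change from vehicle group.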

Hepatocyte [5] = assay: Ratio of IC50 for cholesterol synthesis in rat myocytes to rat hepatocytes; type: functional
Syrian golden hamster [6] = assay: Inhibition of cholesterol synthesis in Golden Syrian hamster blood at 10 mg/kg, po after 4 to 6 hrs relative to control; type: functional; conditions: Mesocricetus auratus, read-out: Inhibition; outline: as §1
Cavia porcellus [7] = assay: Reduction of LDL level in chow fed Hartley guinea pig serum at 10 mg/kg/day, po for 7 days relative to rosuvastatin; type: functional, Hartely; parameters: scale not given: the % may be the effect or the level left; conditions: in the assay text read “20 mg/kg/day” for “10 mg/kg/day”; outline: as §2
Cavia porcellus [8] = assay: Reduction of LDL level in po dosed Hartley guinea pig plasma after 7 days; type: functional; conditions: Hartely, 168 h
[9] = Lipophilicity, log P of the compound; type: physicochemical; conditions: octanol/water

Compound | IC50 [1] [nM] | IC50 (Hepatocyte [2]) [nM] | IC50 (L6) [nM] | % change in cholesterol synthesis vs control at 10 mg/kg (Syrian golden hamster [3]) [%] | Activity (Cavia porcellus [4]) [%] | Ratio IC50 (Hepatocyte [5]) | Percent change in cholesterol synthesis vs control at 10 mg/kg (Syrian golden hamster [6]) [%] | Activity (Cavia porcellus [7]) [%] | ED50 (Cavia porcellus [8]) [mg/kg] | LogP [9]
Cc1cccc(CN(C)C(=O)c2nn(-c3ccc(F)cc3)c(CC[C@@H](O)C[C@@H](O)CC(=O)[O-])c2C(C)C)c1.[Na+] | 6.1 | 0.6 | 4800 | -72 | -15 | 8000 |  |  |  | 
CC(C)c1c(C(=O)N(C)Cc2ccc(F)cc2F)nn(-c2ccc(F)cc2)c1CC[C@@H](O)C[C@@H](O)CC(=O)[O-].[Na+] | 7 | 2.1 | 4400 | -82 | -32 | 2100 | -17 |  |  | 
CC(C)c1c(C(=O)N(C)Cc2cccc(F)c2F)nn(-c2ccc(F)cc2)c1CC[C@@H](O)C[C@@H](O)CC(=O)[O-].[Na+] | 9 | 0.6 | 5700 | -81 | -45 | 9500 | -22 |  |  | 
CC(C)c1c(C(=O)N(C)[C@@H](C)c2ccccc2)nn(-c2ccc(F)cc2)c1CC[C@@H](O)C[C@@H](O)CC(=O)O |  | 3.5 | 41000 |  |  |  |  |  |  | 
CC(C)c1c(C(=O)N2CCCC2c2ccccc2)nn(-c2ccc(F)cc2)c1CC[C@@H](O)C[C@@H](O)CC(=O)O (stereo partly specified) | 7.3 | 4 | 130 |  |  |  |  |  |  | 
CC(C)c1c(C(=O)N2CCCC(c3ccccc3)C2)nn(-c2ccc(F)cc2)c1CC[C@@H](O)C[C@@H](O)CC(=O)O (stereo partly specified) | 1.5 | 0.4 | 680 | -80 |  |  | -15 |  |  | 
CC(C)c1c(C(=O)N2CCC[C@H](c3ccccc3)C2)nn(-c2ccc(F)cc2)c1CC[C@@H](O)C[C@@H](O)CC(=O)O | 2 | 0.3 |  | -78 |  |  |  |  |  | 
COc1ccc(CNC(=O)c2nn(-c3ccc(F)cc3)c(CC[C@@H](O)C[C@@H](O)CC(=O)O)c2C(C)C)cc1 | 2.8 | 0.4 | 460 |  |  |  |  |  |  | 
COCc1cccc(CNC(=O)c2nn(-c3ccc(F)cc3)c(CC[C@@H](O)C[C@@H](O)CC(=O)[O-])c2C(C)C)c1.[Na+] | 7 | 0.7 | 1800 | -71 | -42 | 2600 | -19 |  |  | 
CC(C)c1c(C(=O)NCc2cccc(C#N)c2)nn(-c2ccc(F)cc2)c1CC[C@@H](O)C[C@@H](O)CC(=O)O | 2.2 | 1.4 | 2400 |  |  |  |  |  |  | 
CC(C)c1c(CC[C@@H](O)C[C@@H](O)CC(=O)O)nn(-c2ccc(F)cc2)c1C(=O)NCc1ccccc1 | 520 |  |  |  |  |  |  |  |  | 
Cc1ccc(CN(C)C(=O)c2nn(-c3ccc(F)cc3)c(CC[C@@H](O)C[C@@H](O)CC(=O)O)c2C(C)C)cc1 | 9.9 | 1.8 | 4000 |  |  |  |  |  |  | 
CC(C)c1c(C(=O)N(C)Cc2ccccc2F)nn(-c2ccc(F)cc2)c1CC[C@@H](O)C[C@@H](O)CC(=O)O | 4.8 | 0.5 | 17000 | -69 |  |  | -30 |  |  | 
CCN(Cc1ccccc1)C(=O)c1nn(-c2ccc(F)cc2)c(CC[C@@H](O)C[C@@H](O)CC(=O)O)c1C(C)C | 3.8 | 5.5 | 4400 |  |  |  |  |  |  | 
CC(C)c1c(C(=O)N(C)Cc2cccc(F)c2)nn(-c2ccc(F)cc2)c1CC[C@@H](O)C[C@@H](O)CC(=O)O | 3.9 | 0.2 | 6000 | -65 |  |  |  |  |  | 
CC(C)c1c(C(=O)N(Cc2ccccc2)C(C)C)nn(-c2ccc(F)cc2)c1CC[C@@H](O)C[C@@H](O)CC(=O)O | 9.8 | 10 | 9800 |  |  |  |  |  |  | 
CC(C)c1c(C(=O)N(C)Cc2ccc(F)cc2)nn(-c2ccc(F)cc2)c1CC[C@@H](O)C[C@@H](O)CC(=O)O | 6.6 | 0.5 | 6000 | -71 |  |  |  |  |  | 
CC(C)c1c(C(=O)NCc2ccc(C(=O)N(C)C)cc2)nn(-c2ccc(F)cc2)c1CC[C@@H](O)C[C@@H](O)CC(=O)O | 25 | 23 | 21000 |  |  |  |  |  |  | 
CC(C)c1c(C(=O)N2CCCCC2c2ccccc2)nn(-c2ccc(F)cc2)c1CC[C@@H](O)C[C@@H](O)CC(=O)O (stereo partly specified) | 6.1 | 1.1 | 330 |  |  |  |  |  |  | 
COc1ccc(CN(C)C(=O)c2nn(-c3ccc(F)cc3)c(CC[C@@H](O)C[C@@H](O)CC(=O)O)c2C(C)C)cc1 | 12 | 0.3 | 5800 | -57 |  |  |  |  |  | 
CC(C)c1c(C(=O)N(C)[C@H](C)c2ccccc2)nn(-c2ccc(F)cc2)c1CC[C@@H](O)C[C@@H](O)CC(=O)[O-].[Na+] |  | 0.3 | 1900 | -62 |  |  | -10 | -11 |  | 
CC(C)c1c(C(=O)NCc2ccc(F)cc2)nn(-c2ccc(F)cc2)c1CC[C@@H](O)C[C@@H](O)CC(=O)O | 3.8 | 0.7 | 490 |  |  |  |  |  |  | 
Cc1ccc(CNC(=O)c2nn(-c3ccc(F)cc3)c(CC[C@@H](O)C[C@@H](O)CC(=O)[O-])c2C(C)C)cc1.[Na+] | 1.9 | 0.9 | 730 | -74 | -41 | 810 | -15 |  | 3.6 | 
CC(C)c1c(C(=O)N(C)Cc2ccccc2)nn(-c2ccc(F)cc2)c1CC[C@@H](O)C[C@@H](O)CC(=O)[O-].[Na+] | 5.9 | 0.2 | 3100 | -61 | -20 | 16000 | -16 |  |  | 
CC(C)c1c(C(=O)NCc2ccccc2)nn(-c2ccc(F)cc2)c1CC[C@@H](O)C[C@@H](O)CC(=O)O | 4.7 | 0.3 | 100 |  |  |  |  |  |  | 
COCc1c(C(C)C)nc(C(C)C)c(/C=C/[C@@H](O)C[C@@H](O)CC(=O)O)c1-c1ccc(F)cc1 [CERIVASTATIN] |  | 1.7 | 3 |  |  |  |  |  |  | 
CC[C@H](C)C(=O)O[C@H]1C[C@H](O)C=C2C=C[C@H](C)[C@H](CC[C@@H](O)C[C@@H](O)CC(=O)O)[C@H]21 [PRAVASTATIN] | 13 | 17 | 7600 |  |  | 450 |  |  | 100 | -0.67
CC(C)c1nc(N(C)S(C)(=O)=O)nc(-c2ccc(F)cc2)c1/C=C/[C@@H](O)C[C@@H](O)CC(=O)O [ROSUVASTATIN] | 3.1 | 0.3 | 250 | -76 | -42 | 830 | -46 |  | 9.3 | 
